Experimental findings from ChEMBL document CHEMBL4715796, “Discovery of Chromane Containing Hepatitis C Virus (HCV) NS5A Inhibitors with Improved Potency against Resistance-Associated Variants” (J Med Chem, 2016) are described below.

Series [1] in a line: Selectivity ratio of EC90 for inhibition of NS5A in Hepatitis C virus subtype 3a infected in human HuH7 cells assessed as reduction in viral to EC90 for inhibition of NS5A in Hepatitis C virus subtype 1a. In kind it is cell-based.
A short description of series [2]: Selectivity ratio of EC90 for inhibition of NS5A in Hepatitis C virus subtype 2b infected in human HuH7 cells assessed as reduction in viral to EC90 for inhibition of NS5A in Hepatitis C virus subtype 1a. The format is cell-based.
Series [3] in a line: Selectivity ratio of EC90 for inhibition of NS5A in Hepatitis C virus subtype 1b infected in human HuH7 cells assessed as reduction in viral to EC90 for inhibition of NS5A in Hepatitis C virus subtype 1a. In kind it is cell-based. The gist of the method: (§1)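 Fold shift calculated against the GT1a EC90, using EC90 values from the luciferase replicon assay in Huh7-derived cells.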

The subject of series [4] is Nonstructural protein 5A (Hepatitis C virus), Q5L478 [UNDEFINED MUTATION]. Briefly: Inhibition of NS5A L31V mutant in Hepatitis C virus subtype 1a infected in human HuH7 cells assessed as reduction in viral replication by luciferase reporter gene assay. In kind it is cell-based. The settings on record: Huh-7. Summed up:
(§2)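 NS5A resistance variants engineered into GT1a-H77 or GT1b-Con1 replicons. Each variant replicon is transfected transiently by electroporation into a Huh7-derived cell line. Percent inhibition is taken from the drop in luciferase signal at each compound concentration, and EC90 is calculated from these. Values are means of at least two experiments.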

Series [5] relates to T1, Nonstructural protein 5A (Hepatitis C virus), Q5L478 [Y93H].
T1 sequence (whole entry): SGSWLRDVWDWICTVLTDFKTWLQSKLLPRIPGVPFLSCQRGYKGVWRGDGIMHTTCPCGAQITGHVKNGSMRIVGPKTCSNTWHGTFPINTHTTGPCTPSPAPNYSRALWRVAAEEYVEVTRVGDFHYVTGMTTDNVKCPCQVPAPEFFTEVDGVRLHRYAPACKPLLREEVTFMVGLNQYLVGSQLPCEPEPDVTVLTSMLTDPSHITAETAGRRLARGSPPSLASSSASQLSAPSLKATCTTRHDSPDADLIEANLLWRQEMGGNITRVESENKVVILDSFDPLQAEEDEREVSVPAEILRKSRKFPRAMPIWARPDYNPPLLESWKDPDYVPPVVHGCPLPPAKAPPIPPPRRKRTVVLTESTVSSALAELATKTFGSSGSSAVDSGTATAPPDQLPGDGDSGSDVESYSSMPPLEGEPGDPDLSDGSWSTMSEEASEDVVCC
In words: Inhibition of NS5A Y93H mutant in Hepatitis C virus subtype 1a infected in human HuH7 cells assessed as reduction in viral replication by luciferase reporter gene assay. The format is cell-based. As to conditions: Huh-7. Summed up: as §2

Series [6] deals with Huh-7. Briefly: Inhibition of NS5A in Hepatitis C virus subtype 4a infected in human HuH7 cells assessed as reduction in viral replication by luciferase reporter gene assay. In kind it is cell-based. Summed up: (§3)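 Transient replicon assay with GT1a-H77, GT1b-Con1 or chimeric replicons, electroporated into a Huh7-derived cell line. Percent inhibition of replication, read as a drop in luciferase signal, was calculated at each concentration to give EC90. Values are means of at least two experiments.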

For series [7], the system named is Huh-7. Briefly: Inhibition of NS5A in Hepatitis C virus subtype 3a infected in human HuH7 cells assessed as reduction in viral replication by luciferase reporter gene assay. The format is cell-based. The gist of the method: as §3
The test system of series [8] is Huh-7. In words: Inhibition of NS5A in Hepatitis C virus subtype 2b infected in human HuH7 cells assessed as reduction in viral replication by luciferase reporter gene assay. The format is cell-based. The gist of the method: as §3
Series [9] relates to Huh-7. Briefly: Inhibition of NS5A in Hepatitis C virus subtype 1b infected in human HuH7 cells assessed as reduction in viral replication by luciferase reporter gene assay. In kind it is cell-based. The gist of the method: as §3
For series [10], the system named is Huh-7. Briefly: Inhibition of NS5A in Hepatitis C virus subtype 1a infected in human HuH7 cells assessed as reduction in viral replication by luciferase reporter gene assay. The format is cell-based. The gist of the method:
as §3

A short description of series [11]: Selectivity ratio of EC90 for inhibition of NS5A L31V mutant in Hepatitis C virus subtype 1a infected in human HuH7 cells assessed as reduction in viral to EC90 for inhibition of NS5A in Hepatitis C virus subtype 1a. In kind it is cell-based. Summed up:
(§4)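 Fold shift is calculated against the GT1a EC90. The variant EC90 comes from a transient replicon assay: the NS5A variant is introduced into a GT1a-H77 or GT1b-Con1 replicon and electroporated into Huh7-derived cells. The read-out is reduced luciferase signal. EC90s are means of at least two experiments.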

Series [12] is described as follows: Selectivity ratio of EC90 for inhibition of NS5A Y93H mutant in Hepatitis C virus subtype 1a infected in human HuH7 cells assessed as reduction in viral to EC90 for inhibition of NS5A in Hepatitis C virus subtype 1a. In kind it is cell-based. The gist of the method: as §4
Series [13] is described as follows: Selectivity ratio of EC90 for inhibition of NS5A in Hepatitis C virus subtype 4a infected in human HuH7 cells assessed as reduction in viral to EC90 for inhibition of NS5A in Hepatitis C virus subtype 1a. The format is cell-based. Summed up:
as §1

Series [14] relates to Huh-7. In words: Inhibition of NS5A in Hepatitis C virus subtype 2a infected in human HuH7 cells assessed as reduction in viral replication by luciferase reporter gene assay. In kind it is cell-based. The gist of the method:
as §3

Series [15] is described as follows: Oral bioavailability in male Wistar Han rat at 10 mg/kg post overnight fasting measured upto 24 hrs by LC-MS/MS analysis. In kind it is ADME, organism-based. As to conditions: in vivo. Summed up: (§5)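 Overnight-fasted male Wistar Han rats or Beagle dogs, two animals per group, 24 h study. IV in 60% PEG200 (rat 2 mg/kg, dog 1 mg/kg). PO in 10% Tween (rat 10 mg/kg, dog 5 mg/kg). Blood sampled up to 24 h, plasma separated by centrifugation, and drug measured by LC/MS. MRT reported for the IV route.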

Series [16] in a line: Drug concentration in male Wistar Han rat at 10 mg/kg, po measured after 24 hrs by LC/MS analysis. In kind it is ADME, organism-based. The settings on record: in vivo, read-out: Drug uptake. Summed up: as §5
The nature of series [17]: Cmax in male Wistar Han rats at 10 mg/kg, po administered post overnight fasting measured upto 24 hrs by LC-MS/MS analysis. The settings on record: rat, in vivo. Details: route oral, dose 10 mg/kg, time <=24. In kind it is ADME, organism-based. The gist of the method: as §5
Series [18] in a line: AUC in male Wistar Han rats at 10 mg/kg, po administered post overnight fasting measured upto 24 hrs by LC-MS/MS analysis. The format is ADME, organism-based. More on the design: route oral, dose 10 mg/kg, time <=24. The settings on record: rat, in vivo. The gist of the method:
as §5

Series [19] in a line: Clearance in male Wistar Han rats at 2 mg/kg, iv administered post overnight fasting measured upto 24 hrs by LC-MS/MS analysis. The settings on record: rat, in vivo. The format is ADME, organism-based. The gist of the method: as §5
Series [20] can be described thus: Half-life in male Wistar Han rats at 2 mg/kg, iv administered post overnight fasting measured upto 24 hrs by LC-MS/MS analysis. The format is ADME, organism-based. As to conditions: rat, in vivo. The gist of the method:
as §5

As for `COC(=O)N[C@H](C(=O)N1CCC[C@H]1c1ncc(-c2cc(F)c3c(c2)OC(c2ccc4c(c2)OCC[C@H]4C)n2c-3cc3cc(-c4cnc([C@@H]5CCCN5C(=O)[C@@H](NC(=O)OC)C(C)C)[nH]4)ccc32)[nH]1)C(C)C` (some centres not stated), the Selectivity ratio came to 2 in series [1]; 50 in series [2]; 1 in series [3]; 2 in series [11]; 50 in series [12]; 1 in [13]. Besides, the EC90 in series [4] was found to be 0.007 nM; in series [5], 0.2 nM; in [6] it was 0.003 nM; in [7], 0.006 nM; in series [8] it was 0.2 nM; in series [9], 0.002 nM. The EC90 in series [10] was determined as 0.004 nM.
On to `COC(=O)N[C@H](C(=O)N1CCC[C@H]1c1ncc(-c2ccc3c(c2)OC(c2cccc(-c4ccccc4)c2)n2c-3cc3cc(-c4cnc([C@@H]5CCCN5C(=O)[C@@H](NC(=O)OC)C(C)C)[nH]4)ccc32)[nH]1)C(C)C` (mixture of isomers), for which the EC90 in [4] was 1 nM; in series [5], 21 nM; in series [6], 0.02 nM; in series [7], 0.3 nM; in series [8] it was 3.8 nM; in series [14] it was 0.004 nM. Moreover, the EC90 is 0.006 nM in series [9] and 0.005 nM in series [10].
Take `COC(=O)N[C@H](C(=O)N1CCC[C@H]1c1ncc(-c2cc(F)c3c(c2)OC(c2ccc4c(c2)OC(C)(C)C4)n2c-3cc3cc(-c4cnc([C@@H]5CCCN5C(=O)[C@@H](NC(=O)OC)C(C)C)[nH]4)ccc32)[nH]1)C(C)C.O=C(O)C(F)(F)F.O=C(O)C(F)(F)F` (some centres not stated): the Selectivity ratio stood at 2 in series [1]; 167 in series [2]; 1 in [3]; 7 in [11]; 67 in series [12]; 1 in series [13]. In addition, the bioavailability in [15] was 3%. For the same compound, in [16], the concentration at 24 h was 9 nM. The concentration in series [17] peaked (Cmax) at 58 nM. The AUC at 24 h in series [18] turned out to be 0.71 µM·h. Further, the clearance in [19] stood at 7 mL/min/kg. This compound had a half-life in [20] of 8.4 h. Also, the EC90 came to 0.02 nM in series [4]; 0.2 nM in series [5]; 0.003 nM in series [6]; 0.005 nM in series [7]; 0.5 nM in series [8]; 0.004 nM in series [9]. Moreover, in series [10], the EC90 is 0.003 nM.
Take `COC(=O)N[C@H](C(=O)N1CCC[C@H]1c1ncc(-c2cc(F)c3c(c2)OC(c2ccc4c(c2)OCC[C@@H]4C)n2c-3cc3cc(-c4cnc([C@@H]5CCCN5C(=O)[C@@H](NC(=O)OC)C(C)C)[nH]4)ccc32)[nH]1)C(C)C` (some centres not stated): the Selectivity ratio in [1] turned out to be 3; in [2] it was 50; in [3] it was 1; in series [11], 3; in series [12], 50; in [13], 1. Further, the EC90 in series [4] was determined as 0.01 nM; in series [5], 0.2 nM; in series [6], 0.003 nM; in series [7], 0.01 nM; in series [8], 0.2 nM; in series [9], 0.002 nM. The EC90 in series [10] is 0.004 nM.
As to `COC(=O)N[C@H](C(=O)N1CCC[C@H]1c1ncc(-c2cc(F)c3c(c2)OC(c2ccc4c(c2)OCCC4)n2c-3cc3cc(-c4cnc([C@@H]5CCCN5C(=O)[C@@H](NC(=O)OC)C(C)C)[nH]4)ccc32)[nH]1)C(C)C.O=C(O)C(F)(F)F.O=C(O)C(F)(F)F` (some centres not stated), the bioavailability in series [15] came to 5%. Moreover, the concentration at 24 h in [16] is 17 nM. Also, the Cmax in [17] was 86 nM. In addition, the AUC at 24 h in series [18] was determined as 1.35 µM·h. Also, the clearance in series [19] stood at 8 mL/min/kg. This compound had a half-life in series [20] of 5.8 h.
With `COC(=O)N[C@H](C(=O)N1CCC[C@H]1c1ncc(-c2ccc3c(c2)OC(c2ccc(-c4ccccc4)cc2)n2c-3cc3cc(-c4cnc([C@@H]5CCCN5C(=O)[C@@H](NC(=O)OC)C(C)C)[nH]4)ccc32)[nH]1)C(C)C` (mixture of isomers), the 90% effect concentration (EC90) in [4] is less than 2 nM; in [5], 4.6 nM; in series [6] it was less than 0.02 nM; in series [7] it was less than 0.2 nM; in series [8] it was 2.6 nM; in series [14], less than 0.2 nM. Further, the EC90 in series [9] and in series [10] was less than 0.02 nM throughout.
